Measured values: article PMC2652250 (Biochemistry, 2008)
Several values for one entry are separate records, joined by “and”; a condition that tells them apart may be missing. Equal values may be shown once. Blank lines part the entries; values can stand above or below the compound they belong to.

Key:
[1] = molecular target: cNTnC(C35S/C84S)·Ca^2+·cTnI147−163 (Homo sapiens, UniProt P19429+P63316, C35S/C84S); assay type: binding; conditions: for chemical shift changes on titration (in words): 100 mM stock added to the NMR sample
[2] = molecular target: cNTnC(C35S/C84S)·Ca^2+·cTnI144−163 (Homo sapiens, UniProt P19429+P63316, C35S/C84S); assay type: binding; conditions: for drug-induced backbone amide chemical shift changes: 1.0 mM cNTnC(C35S/C84S), […] cTnI144−163, Figure 6; for Kd: global fit of HSQC chemical shift changes, pH 6.7, 30 °C; for chemical shift changes on titration (in words): 100 mM stock added to the NMR sample
[3] = Solubility and precipitation in aqueous solution / NMR samples during titration
cNTnC(C35S/C84S)·Ca^2+ = cNTnC(C35S/C84S)·Ca^2+ (Homo sapiens, UniProt P63316, C35S/C84S); assay: 2D 1H-15N HSQC NMR titration of cNTnC; assay type: binding
cNTnC(WT)·Ca^2+ = conditions: WT isoform; cited from earlier work
cTnI147−163 = cTnI147−163 (Homo sapiens, UniProt P19429); assay: 1D 1H NMR titration of levosimendan into free cTnI147−163 peptide; assay type: binding; conditions: data not shown
Procedure, shortened: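 Test compound stocks were made fresh in DMSO-d6 for every titration and shielded from light; concentrations were determined gravimetrically. […] 1D 1H spectra were recorded at 500 MHz.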

skinned muscle fibers = conditions: cited from earlier work
cTnI144−163 = cTnI144−163 (Homo sapiens, UniProt P19429); assay: 1D 1H NMR titration of levosimendan into free cTnI144−163 peptide; assay type: binding; conditions: data not shown
[4] = molecular target: cTnC·3Ca^2+·cTnI32−79·cTnI128−180; conditions: cited from earlier work
perfused hearts = conditions: cited from earlier work
[5] = molecular target: sTnC·4Ca^2+·sTnI1−182·sTnT156−262; conditions: cited from earlier work
[6] = molecular target: cTnC·3Ca^2+·cTnI34−71·cTnI128−163; conditions: cited from earlier work

Chain of cNTnC(C35S/C84S)·Ca^2+·cTnI144−163 (P19429 145-164, other chains not shown): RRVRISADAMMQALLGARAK

Kd [1]: 6500 µM | drug-induced backbone amide chemical shift changes [2]: ≤ 20 Hz | Kd [2]: 1500 µM and ~1500 µM | solubility in aqueous solution (in words) [3]: highly soluble in aqueous solution
Compound: CC1CC(=O)NN=C1c1ccc(N)cc1 (stereo not drawn) [AMDP, 6-(4-aminophenyl)-5-methyl-4,5-dihydro-3(2H)-pyridazinone]

Compound: Ac-RISADAMMQALLGARAK-NH2 [cTnI147−163]
stoichiometry of binding (cNTnC(C35S/C84S)·Ca^2+; C35S/C84S isoform): 1/1 | equiv of peptide required to saturate the protein (cNTnC(C35S/C84S)·Ca^2+; solid peptide added, pH 6.7): 3−3.5 equiv | stoichiometry of binding (cNTnC(WT)·Ca^2+): 1/1 | solubility in aqueous solution (in words) [3]: highly soluble in aqueous solution

chemical shift change of the peptide in the presence of drug (in words) (cTnI147−163): no chemical shift change | chemical shift change of the peptide in the presence of drug (in words) (cTnI144−163): no chemical shift change | solubility in aqueous solution (in words) [3]: insoluble in aqueous solution
Compound: C[C@@H]1CC(=O)NN=C1c1ccc(NN=C(C#N)C#N)cc1 [levosimendan, (−)-[4-(1,4,5,6-tetrahydro-4-methyl-6-oxo-3-pyridazinyl)phenyl]hydrozonopropanedinitrile]
concentration of maximal effect (skinned muscle fibers): 10 µM | Kd [4]: ≥ 200 µM | lowest concentration with multiple effects (perfused hearts): 0.3 µM

Compound: CC(C)(C)CC(C)(C)c1ccc(OCCOCCOCCOCCO)cc1 [anapoe, 2-[2-(2-{2-[4-(1,1,3,3-tetramethylbutyl)phenoxy]ethoxy}ethoxy)ethoxy]ethanol]
Kd [5]: ~640 µM

Compound: NCCCCCCNS(=O)(=O)c1cccc2c(Cl)cccc12 [W7, N-(6-aminohexyl)-5-chloro-1-naphthalenesulfonamide]
Kd [6]: ~500 µM

Kd [1]: 11000 µM | drug-induced backbone amide chemical shift changes [2]: ≤ 20 Hz | Kd [2]: 2650 µM
Compound: CC1CC(=O)NN=C1c1ccc(-n2ccnc2)cc1 (stereo not drawn) [CI-930, 4,5-dihydro-6-[4-(1-imidazol-1-yl)phenyl]-5-methyl-4,5-dihydro-3(2H)-pyridazinone]

chemical shift changes on titration (in words) [1]: No chemical shift changes were observed | chemical shift changes on titration (in words) [2]: No chemical shift changes were observed
Compound: O=C1CCC(c2ccc(-n3ccnc3)cc2)=NN1 [imazodan, 4,5-dihydro-6-[4-(1-imidazol-1-yl)phenyl]-3(2H)-pyridazinone]

drug-induced backbone amide chemical shift changes [2]: ≤ 60 Hz
Compound: CC1CC(=O)NN=C1c1ccc(Cl)cc1 (stereo not drawn) [CMDP, 6-(4-chlorophenyl)-5-methyl-4,5-dihydro-3(2H)-pyridazinone]

chemical shift changes on titration (in words) [1]: No chemical shift changes were observed | chemical shift changes on titration (in words) [2]: No chemical shift changes were observed
Compound: COc1ccc(C2=NNC(=O)CC2)cc1 [MPDP, 6-(4-methoxyphenyl)-4,5-dihydro-3(2H)-pyridazinone]
